23 compounds from ChEMBL document CHEMBL1137899, “Glycosylated dihydrochalcones as potent and selective sodium glucose co-transporter 2 (SGLT2) inhibitors” (Bioorg Med Chem Lett, 2004) can be followed below.

pKi: −log10 of the molar value.

In series [1] the target is T1, Sodium/glucose cotransporter 2 (Homo sapiens, UniProt P31639).
T1 sequence (P31639 whole entry): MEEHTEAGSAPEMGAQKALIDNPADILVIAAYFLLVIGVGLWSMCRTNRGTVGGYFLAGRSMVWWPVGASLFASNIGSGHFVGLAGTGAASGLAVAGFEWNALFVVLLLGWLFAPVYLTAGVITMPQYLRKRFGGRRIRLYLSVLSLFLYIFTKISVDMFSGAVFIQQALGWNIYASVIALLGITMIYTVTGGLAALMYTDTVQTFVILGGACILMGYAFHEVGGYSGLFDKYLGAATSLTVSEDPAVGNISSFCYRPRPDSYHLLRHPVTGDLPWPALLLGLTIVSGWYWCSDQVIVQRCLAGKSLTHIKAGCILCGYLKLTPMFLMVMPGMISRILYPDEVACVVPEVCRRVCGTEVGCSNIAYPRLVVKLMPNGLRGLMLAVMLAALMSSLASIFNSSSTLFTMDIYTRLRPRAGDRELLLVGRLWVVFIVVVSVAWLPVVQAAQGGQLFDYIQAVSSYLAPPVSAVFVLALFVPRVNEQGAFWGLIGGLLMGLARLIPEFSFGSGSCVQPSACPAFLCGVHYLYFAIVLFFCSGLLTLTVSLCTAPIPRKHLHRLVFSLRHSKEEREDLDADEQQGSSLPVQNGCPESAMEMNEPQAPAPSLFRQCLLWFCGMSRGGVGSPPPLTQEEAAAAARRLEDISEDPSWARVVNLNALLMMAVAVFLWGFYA
The experiment in a line: In vitro inhibition of Na-dependent [14C]AMG uptake in CHO-K1 cells expressing human sodium glucose co-transporter 2. Type of series: functional, cell-based. The essentials: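 CHO-K1 cells overexpressing human SGLT2 pre-treated with compound for 15 min with or without NaCl, then labelled with 14C-alpha-methylglucopyranoside (AMG, nonmetabolizable glucose analogue); sodium-dependent uptake of label measured.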

Series [2] in a line: (§1) In vivo ability to induce urinary glucose excretion in male Zucker Diabetic Fatty (ZDF) rats at 3 mg/kg i.v. dose. As to conditions: rat, iv. The arrangement: dose 3 mg/kg, route intravenous. It is filed as ADME, organism-based, Urine. The procedure, abridged: (§2)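 Male ZDF rats, 7–8 weeks, fasted 12 h; compound or vehicle (10% Solutol) given i.v. at 2 mL/kg. Oral glucose challenge (4 mL/kg of 50% solution) 1 h later, rats then placed in metabolism cages with free water access; urine collected for 4 h, glucose quantified with Trinder reagent.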

A short description of series [3]: Metabolic half-life as a measure of human liver microsomal stability was determined at 5 uM. The conditions noted are these: liver microsomes. It is filed as ADME.
Series [4] deals with Rattus norvegicus. Described as §1. Type of series: functional, Urine. As to conditions: route intravenous. The essentials: as §2

`O=C(CCc1ccc2ccccc2c1)c1c(O)cc(F)cc1O[C@@H]1O[C@H](CO)[C@@H](O)[C@H](O)[C@H]1O`: the negative-log Ki (pKi) in series [1] is 7.15.
For `CC(C)c1cc(O)c(C(=O)CCc2ccc3ccccc3c2)c(O[C@@H]2O[C@H](CO)[C@@H](O)[C@H](O)[C@H]2O)c1`, in series [1], the pKi is 6.82.
`Cc1cc(O)c(C(=O)CCc2ccc3occc3c2)c(O[C@@H]2O[C@H](CO)[C@@H](O)[C@H](O)[C@H]2O)c1`: the negative logarithm of the Ki (pKi) in series [1] was 8.40. The Excreted glucose in series [2] is 1189 mg. Besides, the half-life at 5 µM in series [3] stood at 24 min.
As to `Cc1cc(O)c(C(=O)CCc2ccsc2)c(O[C@@H]2O[C@H](CO)[C@@H](O)[C@H](O)[C@H]2O)c1`, in series [1], the pKi is 7.15.
`CCOc1ccc(CCC(=O)c2c(O)cc(CC)cc2O[C@@H]2O[C@H](CO)[C@@H](O)[C@H](O)[C@H]2O)cc1` had a pKi in series [1] of 7.52. This compound also yielded a half-life at 5 µM in series [3] above 45 min.
Compound `CCc1cc(O)c(C(=O)CCc2ccc3ccccc3c2)c(O[C@@H]2O[C@H](CO)[C@@H](O)[C@H](O)[C@H]2O)c1` had a pKi in series [1] of 8.00.
The same measure, in the same setting: in the case of `Cc1cc(O)c(C(=O)CCc2ccoc2)c(O[C@@H]2O[C@H](CO)[C@@H](O)[C@H](O)[C@H]2O)c1` it was 6.64; in that of `O=C(CCc1ccc2ccccc2c1)c1c(O)cc(Cl)cc1O[C@@H]1O[C@H](CO)[C@@H](O)[C@H](O)[C@H]1O`, 7.52.
Same read-out and setting: the result for `Cc1cc(N)c(C(=O)CCc2ccc3c(c2)OCCO3)c(O[C@@H]2O[C@H](CO)[C@@H](O)[C@H](O)[C@H]2O)c1` reads 6.54; that for `O=C(CCc1ccc2c(c1)OCCO2)c1c(O)cc(Cl)cc1O[C@@H]1O[C@H](CO)[C@@H](O)[C@H](O)[C@H]1O`, 7.70.
`Cc1cc(O)c(C(=O)CCc2ccc3c(c2)OCCO3)c(O[C@@H]2O[C@H](CO)[C@@H](O)[C@H](O)[C@H]2O)c1` had a pKi in series [1] of 8.05. In addition, the Excreted glucose in series [4] amounted to 608 mg. The half-life at 5 µM in series [3] was above 45 min.
Compound `CCOc1ccc(CCC(=O)c2c(O)cc(C(C)C)cc2O[C@@H]2O[C@H](CO)[C@@H](O)[C@H](O)[C@H]2O)cc1` showed a pKi in series [1] of 6.96.
With `CCOc1ccc(CCC(=O)c2c(O)cc(C)cc2O[C@@H]2O[C@H](CO)[C@@H](O)[C@H](O)[C@H]2O)cc1`, the pKi in series [1] is 8.00. Besides, the half-life at 5 µM in series [3] is above 45 min.
Turning to `Cc1cc(O)c(C(=O)CCc2ccc3ccccc3c2)c(O[C@@H]2O[C@H](CO)[C@@H](O)[C@H](O)[C@H]2O)c1`, the negative logarithm of the Ki (pKi) in series [1] was 8.00.
Compound `Cc1cc(O)c(C(=O)CCC2CCCCC2)c(O[C@@H]2O[C@H](CO)[C@@H](O)[C@H](O)[C@H]2O)c1` had a pKi in series [1] of 7.40.
Same read-out and setting: the result for `CCc1cc(O)c(C(=O)CCc2ccc3c(c2)OCCO3)c(O[C@@H]2O[C@H](CO)[C@@H](O)[C@H](O)[C@H]2O)c1` reads 8.00; that for `CCOc1ccc(CCC(=O)c2c(N)cc(C)cc2O[C@@H]2O[C@H](CO)[C@@H](O)[C@H](O)[C@H]2O)cc1`, 5.89.
For `Cc1cc(N)c(C(=O)CCc2ccc3ccccc3c2)c(O[C@@H]2O[C@H](CO)[C@@H](O)[C@H](O)[C@H]2O)c1`, the pKi in series [1] is 6.28. This pKi lies 0.39 log units higher than the previous one.
Take `CCOc1ccc(CCC(=O)c2c(O)cc(Cl)cc2O[C@@H]2O[C@H](CO)[C@@H](O)[C@H](O)[C@H]2O)cc1`: the pKi in series [1] is 7.10.
Still for that read-out and setting: in the case of `CCOc1ccc(CCC(=O)c2c(Cl)cccc2O[C@@H]2O[C@H](CO)[C@@H](O)[C@H](O)[C@H]2O)cc1` it was below 5.77; in that of `CC(C)c1cc(O)c(C(=O)CCc2ccc3c(c2)OCCO3)c(O[C@@H]2O[C@H](CO)[C@@H](O)[C@H](O)[C@H]2O)c1`, 7.70; in that of `O=C(CCc1ccc2ccccc2c1)c1c(Cl)cccc1O[C@@H]1O[C@H](CO)[C@@H](O)[C@H](O)[C@H]1O`, below 5.77.
On the same count and under the same terms, in the case of `O=C(CCc1ccc2c(c1)OCCO2)c1c(Cl)cccc1O[C@@H]1O[C@H](CO)[C@@H](O)[C@H](O)[C@H]1O` it was below 5.77.
